Assay results published in ChEMBL document CHEMBL1127498, “Synthesis and DNA-sequence selectivity of a series of mono- and difunctional 9-aminoacridine nitrogen mustards” (J Med Chem, 1994).

Tested on: HT-29
Assay: Concentration required to inhibit colony formation by 50% in human colon carcinoma HT-29 cells
Type: functional, cell-based
How it was run: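 HT-29 cells grown in Eagle's MEM with 15% heat-inactivated FBS. Exponential-phase cells (2 × 10⁵/mL) plated, treated 16-20 h later with a range of drug concentrations for 30 min at 37 °C in medium with 1% serum. Washed twice, trypsinized, replated in triplicate at 10^2, 10^3, 10^4 cells/25-cm² flask for colony counts. At least two independent experiments; untreated plating efficiency 40-65%.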

Q: Which IC50 does the source give for `CCN(CCCl)CCNc1c2ccccc2nc2ccc(OC)cc12` here?
A: 1100 nM

Q: How did the IC50 turn out when `CCN(CCCl)CCCNc1c2ccccc2nc2ccc(OC)cc12` was run?
A: 370 nM

Q: With `CCN(CCCl)CCCCCCNc1c2ccccc2nc2ccc(OC)cc12` as the molecule, how does the IC50 read?
A: 750 nM

Q: `CCN(CCCl)CCCCNc1c2ccccc2nc2ccc(OC)cc12` was tested. Which IC50 did it give?
A: 250 nM

Q: Which IC50 does the source give for `COc1ccc2nc3ccccc3c(NCCN(CCCl)CCCl)c2c1` here?
A: 110 nM

Q: `CCN(CCCl)CCCCCNc1c2ccccc2nc2ccc(OC)cc12` was tested. Which IC50 did it give?
A: 700 nM

Q: How did the IC50 turn out when `COc1ccc2nc3ccccc3c(NCCCCN(CCCl)CCCl)c2c1` was run?
A: 10 nM

Q: With `COc1ccc2nc3ccccc3c(NCCCN(CCCl)CCCl)c2c1` as the molecule, how does the IC50 read?
A: 20 nM

Q: `COc1ccc2nc3ccccc3c(NCCCCCN(CCCl)CCCl)c2c1` was tested. Which IC50 did it give?
A: 30 nM

Q: How did the IC50 turn out when `COc1ccc2nc3ccccc3c(NCCCCCCN(CCCl)CCCl)c2c1` was run?
A: 60 nM

Q: `CCN(CC)CCCC(C)Nc1c2ccc(Cl)cc2nc2ccc(OC)cc12` (stereo unspecified) [QUINACRINE] was tested. Which IC50 did it give?
A: 55000 nM
